From ChEMBL document CHEMBL1140857 (Bioorg Med Chem, 2009)

What was measured:
[1] = Displacement of [3H][…] from opioid sigma2 receptor in rat liver homogenate in presence of (+)-pentazocine; type: tissue-based
In short: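 Rat liver membranes (about 100 µg protein, 50 mM Tris pH 8.0) incubated 180 min at room temperature with six concentrations of test compound, 3 nM [3H]-ditolylguanidine (Kd 17.9 nM) and 500 nM (+)-pentazocine. […] IC50 by nonlinear regression, Ki by Cheng–Prusoff; triplicates, mean ± SEM of three experiments.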

[2] = biological target: Sigma non-opioid intracellular receptor 1 (Cavia porcellus) (UniProt Q60492); assay: Displacement of [3H](+)-pentazocine from opioid sigma1 receptor in guinea pig brain homogenate at 1 uM; type: tissue-based
Sigma non-opioid intracellular receptor 1 (Cavia porcellus), sequence (Q60492 whole entry): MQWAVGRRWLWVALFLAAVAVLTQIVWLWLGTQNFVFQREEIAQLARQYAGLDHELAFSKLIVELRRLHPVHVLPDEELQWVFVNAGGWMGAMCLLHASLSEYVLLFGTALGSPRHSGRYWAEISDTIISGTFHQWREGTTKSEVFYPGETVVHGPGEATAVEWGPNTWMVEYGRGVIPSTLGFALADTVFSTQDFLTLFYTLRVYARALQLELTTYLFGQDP
In short: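 Guinea pig brain membranes (about 75 µg protein, 50 mM Tris pH 7.4) with 2 nM [3H]-(+)-pentazocine, 180 min at 37 °C. Test compound at 1 µM; inhibition of radioligand binding reported. Non-specific binding with 10 µM unlabeled (+)-pentazocine; filtration and scintillation counting.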

Sus scrofa = species: Sus scrofa; assay: Displacement of [3H]MK-801 from NMDA receptor in pig brain cortex at 1 uM
5637 = assay: Cytotoxicity against human 5637 cells at 20 uM after 96 hrs by crystal violet staining relative to control; type: functional
In short: (§1)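 Cell lines from DSMZ (German collection). Cells exposed to 20 µM test substance at 37 °C for 96 h; medium removed and adherent (living) cells stained with crystal violet. Growth given as % of untreated control; averages of two independent experiments.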

RT-4 = assay: Cytotoxicity against human RT4 cells at 20 uM after 96 hrs by crystal violet staining relative to control; type: functional; in short: as §1
A-427 [3] = assay: Cytotoxicity against human A427 cells at 20 uM after 96 hrs by crystal violet staining relative to control; type: functional; in short: as §1
[4] = Cytotoxicity against human LCLC-103H cells at 20 uM after 96 hrs by crystal violet staining relative to control; type: functional; in short: as §1
DAN-G = assay: Cytotoxicity against human DAN-G cells after 96 hrs at 20 uM by crystal violet staining relative to control; type: functional; in short: as §1
A-427 [5] = assay: Cytotoxicity against human A427 cells after 96 hrs by crystal violet staining relative to control; type: functional, cell-based; details: A-427, 96 h
In short: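 Crystal violet microtiter assay, 96 h exposure at 37 °C. Five serial dilutions from DMF stock solutions; concentrations giving T/C between 10% and 90% used, and IC50 calculated by least-squares analysis of dose–response curves.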

MCF7 = assay: Cytotoxicity against human MCF7 cells after 96 hrs at 20 uM by crystal violet staining relative to control; type: functional; in short: as §1
[6] = Selectivity ratio of Ki for rat sigma2 receptor to Ki for guinea pig sigma1 receptor
[7] = biological target: Sigma non-opioid intracellular receptor 1 (Cavia porcellus, UniProt Q60492); assay: Displacement of [3H](+)-pentazocine from opioid sigma1 receptor in guinea pig brain homogenate; type: tissue-based
Sigma non-opioid intracellular receptor 1, sequence (Q60492 whole entry): as above
In short: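 Non-specific binding with 10 µM unlabeled (+)-pentazocine. Filtration, scintillation counting; IC50 by nonlinear regression, Ki by Cheng–Prusoff; triplicates, mean ± SEM of three independent experiments.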

For `C=CCN1C[C@H]2[C@@H](OC)CC[C@@H]1CN2Cc1ccc(OC)cc1OC`, which Ki [1] is on record?
Its Ki is 13500 nM.

What about the inhibition [2] of the same molecule?
The inhibition was 37%.

What about the Activity (Sus scrofa) of the same molecule?
Its Activity is under 25%.

What about the Activity 5637 of the same molecule?
Its Activity is 63%.

What about the Activity (RT-4) of the same molecule?
Its Activity is 87%.

What about the Activity (A-427 [3]) of the same molecule?
The Activity was 49%.

What about the Activity [4] of the same molecule?
Its Activity is 98%.

What about the Activity (DAN-G) of the same molecule?
The Activity was 84%.

And the IC50 (A-427 [5])?
The IC50 was 18900 nM.

What about the Activity (MCF7) of the same molecule?
The Activity was 79%.

What does the source list for `C=CCN1C[C@H]2[C@@H](O)CC[C@@H]1CN2Cc1ccc(OC)cc1`?
Ratio [6]: 4; Ki [7]: 343 nM; Ki [1]: 1210 nM; Activity (Sus scrofa): < 25%; Activity 5637: 104%; Activity (RT-4): 107%; Activity (A-427 [3]): 90%; Activity [4]: 111%; Activity (DAN-G): 100%; Activity (MCF7): 99%

With `C=CCN1C[C@@H]2CCC[C@H]1CN2Cc1ccc(OC)cc1` as the molecule, how does the Ratio [6] read?
Its Ratio is 20.

What about the Ki [7] of the same molecule?
Its Ki is 11 nM.

What about the Ki [1] of the same molecule?
Its Ki is 203 nM.

And the Activity (Sus scrofa)?
The Activity was under 25%.

And the Activity 5637?
Its Activity is 87%.

And the Activity (RT-4)?
The Activity was 65%.

And the Activity (A-427 [3])?
Its Activity is 42%.

What about the Activity [4] of the same molecule?
The Activity was 91%.

What about the Activity (DAN-G) of the same molecule?
The Activity was 92%.

And the Activity (MCF7)?
Its Activity is 65%.
